Test results as given in ChEMBL document CHEMBL1781992, “A novel monocarbonyl analogue of curcumin, (1E,4E)-1,5-bis(2,3-dimethoxyphenyl)penta-1,4-dien-3-one, induced cancer cell H460 apoptosis via activation of endoplasmic reticulum stress signaling pathway” (J Med Chem, 2011).
Calls of active or inactive are those of the source. The calls are words filed in the database; no cut-off is given here.

How the values were obtained:
NCI-H460 [1] = experiment: Induction of apoptosis in human NCI-H460 cells assessed as late apoptotic cells at 10 uM after 6 hrs by annexinV-propidium iodide staining based flow cytometric analysis relative to control; format: functional
How it was run: (§1)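 H460 cells plated for 6 h, then treated with 5, 10 or 20 μM. Cells washed, trypsin-EDTA detached and resuspended in PBS, then stained with annexin V and propidium iodide plus RNase and 0.1% Triton X-100 for 30 min at 37 °C before flow cytometry. Figure legend gives 6 h incubation.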

NCI-H460 [2] = experiment: Induction of apoptosis in human NCI-H460 cells assessed as activation of caspase 9 activation at 20 uM after 24 hrs by Western blot analysis; format: functional, cell-based
NCI-H460 [3] = experiment: Induction of apoptosis in human NCI-H460 cells assessed as early apoptotic cells at 20 uM after 6 hrs by annexinV-propidium iodide staining based flow cytometric analysis relative to control; format: functional; how it was run: as §1
NCI-H460 [4] = experiment: Decrease in CHOP protein expression in human NCI-H460 cells transfected with lentivirus carrying CHOP siRNA at 10 uM after 6 hrs by Western blot analysis
NCI-H460 [5] = experiment: Induction of XBP-1 mRNA expression in human NCI-H460 cells after 3 hrs by real time quantitative PCR analysis
NCI-H460 [6] = experiment: Cytotoxicity against human NCI-H460 cells after 72 hrs by MTT assay; format: functional, cell-based; conditions: NCI-H460, 72 h
How it was run: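 H460 cells grown in RPMI 1640 with 5% FBS at 37 °C, 10% CO2, treated 24 h after seeding. Compounds in DMSO diluted into medium at final 100, 33.3, 11.1 and 3.7 μg/mL for 72 h. MTT (5 mg/mL in 0.9% NaCl) added for 3 h, formazan dissolved in DMSO and read at 570 nm; IC50 derived.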

[7] = molecular target: Transcription factor Jun (Homo sapiens) (UniProt P05412); experiment: Induction of c-Jun phosphorylation in human NCI-H460 cells at 20 uM after 3 hrs by Western blot analysis; format: cell-based
Sequence of Transcription factor Jun (Homo sapiens) (P05412 whole entry): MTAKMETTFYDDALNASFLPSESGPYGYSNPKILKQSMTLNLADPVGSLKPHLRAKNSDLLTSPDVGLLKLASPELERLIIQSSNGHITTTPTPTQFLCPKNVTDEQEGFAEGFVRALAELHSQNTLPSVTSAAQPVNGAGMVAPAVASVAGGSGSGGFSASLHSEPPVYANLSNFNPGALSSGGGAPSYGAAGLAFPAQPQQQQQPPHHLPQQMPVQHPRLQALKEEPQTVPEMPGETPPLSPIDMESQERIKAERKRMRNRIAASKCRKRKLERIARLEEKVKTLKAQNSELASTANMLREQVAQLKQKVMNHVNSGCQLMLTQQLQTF
How it was run: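 H460 cells cultured in RPMI 1640 with 5% heat-inactivated FBS at 37 C, 10% CO2; exposed to 20 μM for a time course. Lysed at 0 C in Tris-HCl pH 7.4 buffer with NP40, SDS, and protease/phosphatase inhibitors. Phospho-c-Jun detected by Western blot with chemiluminescence, actin as loading control; band density quantified.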

NCI-H460 [8] = experiment: Induction of apoptosis in human NCI-H460 cells assessed as morphological changes at 5 to 20 uM after 24 hrs by light microscopic analysis; format: functional, cell-based
How it was run: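 H460 cells treated at 5, 10 or 20 μM for 24 h; morphology imaged by light microscope at 20× magnification.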

NCI-H460 [9] = experiment: Induction of XBP-1 protein expression level in human NCI-H460 cells after 6 hrs by Western blot analysis; format: functional, cell-based
How it was run: (§2)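 H460 cells exposed to 20 μM for varying times, or to a range of concentrations for 6 h. ATF-4 and XBP-1 protein measured by Western blot with actin as loading control.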

NCI-H460 [10] = experiment: Induction of apoptosis in human NCI-H460 cells at 20 uM after 6 hrs by flow cytometric analysis; format: functional; how it was run: as §1
NCI-H460 [11] = experiment: Cytotoxicity against human NCI-H460 cells assessed as reduction of cell survival after 24 hrs by CellTiter-Glo analysis; format: functional, cell-based
How it was run: (§3)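 H460 cells (5 × 10^3/well) seeded overnight, then given fresh medium containing compound from DMSO stock (final 5, 10, 20 μM; 2.5–30 μM in the figure) for 24 h. Viability measured with CellTiter-Glo and expressed as percent of vehicle-treated cells; Student's t test.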

NCI-H460 [12] = experiment: Induction of apoptosis in human NCI-H460 cells assessed as viable cells at 5 uM after 6 hrs by annexinV-propidium iodide staining based flow cytometric analysis relative to control; format: functional; conditions: NCI-H460, 6 h, read-out: Activity; how it was run: as §1
NCI-H460 [13] = experiment: Antitumor activity against human NCI-H460 cells xenografted in nude Balb/cA mouse assessed as decrease in tumor volume at 10 mg/kg, ip qd for 20 days measured on day 22 relative to control; format: functional; parameters: scale not given: the % may be the effect or the level left; conditions: route intraperitoneal
How it was run: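 BALB/cA nu/nu female athymic mice bearing sc right-flank xenografts (3 × 10^6 H460 cells in PBS); once-daily ip dosing began on day 10, when tumors reached 100–300 mm3. Water-soluble liposome preparation in PBS at 10 or 50 mg/kg; controls received liposome vehicle in PBS. Volume = lw²/2; T/C read on day 22. Seven mice per group, mean ± SD; Student's t test.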

NCI-H460 [14] = experiment: Induction of ATF-4 protein expression level in human NCI-H460 cells after 6 hrs by Western blot analysis; format: functional, cell-based; how it was run: as §2
NCI-H460 [15] = experiment: Induction of CHOP mRNA expression in human NCI-H460 cells after 6 hrs by real time quantitative PCR analysis; format: functional, cell-based
How it was run: (§4)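 H460 cells exposed to a concentration range for 6 or 12 h. CHOP mRNA measured by RT-PCR/qPCR and normalized to β-actin.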

NCI-H460 [16] = experiment: Cytotoxicity against human NCI-H460 cells assessed as cell viability at 20 uM after 24 hrs by CellTiter-Glo analysis; format: functional; conditions: NCI-H460, 24 h, read-out: Activity; how it was run: as §3
NCI-H460 [17] = experiment: Induction of ATF-4 protein level in human NCI-H460 cells at 20 uM after 6 hrs by Western blot analysis
NCI-H460 [18] = experiment: Induction of CHOP expression in human NCI-H460 cells at 15 to 20 uM after 24 hrs by Western blot analysis; format: functional, cell-based
How it was run: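 H460 cells treated for 24 h at the indicated concentrations; whole-cell lysates probed for CHOP by Western blot, with actin as loading control.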

NCI-H460 [19] = experiment: Induction of apoptosis in human NCI-H460 cells assessed as non-viable necrotic cells at 5 uM after 6 hrs by annexinV-propidium iodide staining based flow cytometric analysis relative to control; format: functional; how it was run: as §1
NCI-H460 [20] = experiment: Induction of CHOP mRNA expression in human NCI-H460 cells after 12 hrs by real time quantitative PCR analysis; format: functional, cell-based; how it was run: as §4
NCI-H460 [21] = experiment: Induction of CHOP protein expression in human NCI-H460 cells after 6 to 24 hrs by Western blot analysis; format: functional, cell-based
How it was run: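 H460 cells treated for 6–24 h, or across a range of concentrations. CHOP protein measured by Western blot, densitometry expressed as percent of control; Student's t test.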

Mus musculus = experiment: Toxicity in ICR mouse assessed as mortality at 400 to 800 mg/kg; format: organism-based; parameters: dose 400-800 mg/kg; conditions: in vivo
NCI-H460 [22] = experiment: Induction of GRP78 mRNA expression in human NCI-H460 cells after 3 hrs by real time quantitative PCR analysis; format: functional, cell-based
How it was run: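 H460 cells treated across a concentration range for 3 h. GRP78 mRNA quantified by RT-qPCR, normalized to β-actin and expressed as percent of vehicle.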

NCI-H460 [23] = experiment: Induction of apoptosis in human NCI-H460 cells assessed as activation of caspase 3 activity at 20 uM after 24 hrs by Western blot analysis; format: functional, cell-based
NCI-H460 [24] = experiment: Induction of ATF-4 mRNA expression in human NCI-H460 cells after 3 hrs by real time quantitative PCR analysis

`COc1cccc(/C=C/C(=O)/C=C/c2cccc(OC)c2OC)c1OC` was tested. Which Activity (NCI-H460 [1]) did it give?
Its Activity is 3.3%.

What about the Activity (NCI-H460 [2]) of the same compound?
Its Activity is “Active”.

And the Activity (NCI-H460 [3])?
The Activity was 29.68%.

What about the Activity (NCI-H460 [4]) of the same compound?
The Activity was “inactive”.

What about the Activity (NCI-H460 [5]) of the same compound?
Its Activity is “Dose-dependent effect”.

And the IC50 (NCI-H460 [6])?
The IC50 was 6.74 µM.

What about the Activity [7] of the same compound?
Its Activity is “Active”.

What about the Activity (NCI-H460 [8]) of the same compound?
The Activity was “Active”.

And the Activity (NCI-H460 [9])?
Its Activity is “Dose-dependent effect”.

And the Activity (NCI-H460 [10])?
Its Activity is 29.63%.

What about the Activity (NCI-H460 [11]) of the same compound?
The Activity was “Dose-dependent effect”.

And the viability at 5 µM (NCI-H460 [12])?
Its viability at 5 µM is 89.4%.

And the Activity (NCI-H460 [13])?
The Activity was 75.8%.

What about the Activity (NCI-H460 [14]) of the same compound?
Its Activity is “Dose-dependent effect”.

And the Activity (NCI-H460 [15])?
The Activity was “Dose-dependent effect”.

What about the viability at 20 µM (NCI-H460 [16]) of the same compound?
The viability at 20 µM was 16%.

What about the Activity (NCI-H460 [17]) of the same compound?
The Activity was “Active”.

And the Activity (NCI-H460 [18])?
Its Activity is “Active”.

What about the Activity (NCI-H460 [19]) of the same compound?
The Activity was 0.55%.

And the Activity (NCI-H460 [20])?
Its Activity is “Dose-dependent effect”.

What about the Activity (NCI-H460 [21]) of the same compound?
The Activity was “Dose-dependent effect”.

What about the Activity (Mus musculus) of the same compound?
Its Activity is “Non-toxic”.

What about the Activity (NCI-H460 [22]) of the same compound?
Its Activity is “Dose-dependent effect”.

What about the Activity (NCI-H460 [23]) of the same compound?
Its Activity is “Active”.

What about the Activity (NCI-H460 [24]) of the same compound?
Its Activity is “Dose-dependent effect”.
